Laboratory results published in ChEMBL document CHEMBL3393056, “Identification of nicotinamide phosphoribosyltransferase (NAMPT) inhibitors with no evidence of CYP3A4 time-dependent inhibition and improved aqueous solubility” (Bioorg Med Chem Lett, 2015).

Legend:
[1] = Clearance in rat at 1 mg/kg, iv; format: ADME, organism-based; design: dose 1 mg/kg, route intravenous; settings: in vivo
Procedure, shortened: (§1)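 Male Sprague Dawley rats and male beagle dogs were dosed IV at 1 mg/kg or orally at 5 mg/kg. Plasma concentration–time profiles were followed. Each time point is the mean from three separate animals.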

[2] = Half life in rat at 1 mg/kg, iv; format: ADME, organism-based; design: dose 1 mg/kg, route intravenous; settings: in vivo; procedure, shortened: as §1
[3] = Volume of distribution at steady state in rat at 1 mg/kg, iv; format: ADME, organism-based; design: dose 1 mg/kg, route intravenous; settings: in vivo, read-out: Vdss; procedure, shortened: as §1
[4] = AUC in rat at 5 mg/kg, po; format: ADME, organism-based; design: dose 5 mg/kg, route oral; settings: plasma; procedure, shortened: as §1
[5] = Cmax in rat at 5 mg/kg, po; format: ADME, organism-based; design: dose 5 mg/kg, route oral; settings: in vivo; procedure, shortened: as §1
[6] = Oral bioavailability in rat at 5 mg/kg; format: ADME, organism-based; settings: in vivo; procedure, shortened: as §1
[7] = Clearance in dog at 1 mg/kg, iv; format: ADME, organism-based, Canis lupus familiaris; design: dose 1 mg/kg, route intravenous; settings: in vivo; procedure, shortened: as §1
[8] = Half life in dog at 1 mg/kg, iv; format: ADME, organism-based, Canis lupus familiaris; design: dose 1 mg/kg, route intravenous; settings: in vivo; procedure, shortened: as §1
[9] = Volume of distribution at steady state in dog at 1 mg/kg, iv; format: ADME, organism-based, Canis lupus familiaris; design: dose 1 mg/kg, route intravenous; settings: in vivo, read-out: Vdss; procedure, shortened: as §1
[10] = AUC in dog at 5 mg/kg, po; format: ADME, organism-based, Canis lupus familiaris; design: dose 5 mg/kg, route oral; settings: plasma; procedure, shortened: as §1
[11] = Cmax in dog at 5 mg/kg, po; format: ADME, organism-based, Canis lupus familiaris; design: dose 5 mg/kg, route oral; settings: in vivo; procedure, shortened: as §1
[12] = Oral bioavailability in dog at 5 mg/kg; format: ADME, organism-based, Canis lupus familiaris; settings: in vivo; procedure, shortened: as §1

Row | clearance [1] | half-life [2] | Vd [3] | AUC [4] | Cmax [5] | bioavailability [6] | clearance [7] | half-life [8] | Vd [9] | AUC [10] | Cmax [11] | bioavailability [12] | Structure (SMILES)
1 | 225 mL/min/kg | 0.93 h | 17 L/kg | 0.27 µM·h | 70 nM | 31% | – | – | – | – | – | – | CC(C)CN1CCC([S@](=O)c2ccc(CNC(=O)c3cc4ccncc4o3)cc2)CC1
2 | 40 mL/min/kg | 1 h | 2 L/kg | 3.3 µM·h | 1000 nM | 61% | 6.7 mL/min/kg | 4.7 h | 1.6 L/kg | 33 µM·h | 4700 nM | 115% | O=C(NCc1ccc(S(=O)(=O)c2cc(F)cc(F)c2)cn1)c1cc2ccncc2o1
3 | 105 mL/min/kg | 0.6 h | 3 L/kg | 1.2 µM·h | 1000 nM | 62% | – | – | – | – | – | – | O=C(NCc1ccc([S@@](=O)c2cc(F)cc(F)c2)cn1)c1cc2ccncc2o1
4 | 55 mL/min/kg | 2.3 h | 3.2 L/kg | 3 µM·h | 1500 nM | 74% | 9.8 mL/min/kg | 1.5 h | 1 L/kg | 28 µM·h | 8600 nM | 141% | CC(C)n1cc(S(=O)(=O)c2ccc(CNC(=O)c3cc4ccncc4o3)nc2)cn1
